In the library only some 1.7% were active in any assay of this set; here they are far more common.
Vif imaging = HIV Vif self-association inhibitors, primary screen, imaging, HEK293T, single point. HEK293T cells, Vif self-association by quenched fluorescence, 24 h. inhibition, % at 7.49 µM. 340,000 compounds, 0.35% hits. AID 602346, 2012; in the data active = inhibition above about 50%, passing the limit was not always enough; inconclusive = no clear call, values can overlap the other calls; inactive = below about 31%
T cell modulator = modulators of CD8 T cell-vesicle binding, primary screen, mouse 2C CD8+ T cells, flow cytometry | 2C CD8+ T cell-vesicle binding; stronger effect = lower value | response (vesicle binding), % at 7 µM | 330,000 compounds, 0.068% hits;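 active = response, share of CD8 T cells binding vesicles, and their 90th percentile fluorescence all below set limits, cut at about 80% in these data, passing the limit was not always enough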;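 note: values below 100% mean blocked vesicle binding to the CD8+ T cells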
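Read-out – percent CD8+ FL2 mean versus row control · System – murine 2C transgenic CD8+ T lymphocytes · Times – 1.5 h cell–vesicle binding at 37 °C, then 20 min icy labelling · Control set – naked vesicles low, QL9 vesicles with vehicle high · Detection – cytometric PE anti-B7-1 and Alexa647 anti-CD8 signals after 1% paraformaldehyde fixation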
Myeloid diff 2 = induction of myeloid progenitor differentiation, primary screen, cell-based, flow cytometry, MLPCN library; calls only at 10 µM; AID 624256, 2012; 360,000 compounds, 1% hits; ER-HoxA9 myeloid progenitors, lysozyme-GFP differentiation;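 active = normalized GFP-positive differentiation at or above the plate's own cutoff, the solvent-only control mean plus 3 SD; inconclusive = no clear call, values can overlap the other calls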;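 note: cells exposed to compound for four days before flow analysis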
DSG3 Ab inh = inhibitors of pemphigus antibody binding to DSG3, primary screen, biochemical, bead-based, flow cytometry, scFv-GFP; Desmoglein-3 (Homo sapiens), P32926; DSG3-coupled beads, scFv-anti-DSG3-GFP binding; stronger effect = lower value; binding (percent of control), % at 10 µM; 310,000 compounds, 0.48% hits;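 active = binding more than 3 SD below its plate's average and above zero; inconclusive = below that plate limit but binding exactly zero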
Target sequence (P32926 whole entry, looked up): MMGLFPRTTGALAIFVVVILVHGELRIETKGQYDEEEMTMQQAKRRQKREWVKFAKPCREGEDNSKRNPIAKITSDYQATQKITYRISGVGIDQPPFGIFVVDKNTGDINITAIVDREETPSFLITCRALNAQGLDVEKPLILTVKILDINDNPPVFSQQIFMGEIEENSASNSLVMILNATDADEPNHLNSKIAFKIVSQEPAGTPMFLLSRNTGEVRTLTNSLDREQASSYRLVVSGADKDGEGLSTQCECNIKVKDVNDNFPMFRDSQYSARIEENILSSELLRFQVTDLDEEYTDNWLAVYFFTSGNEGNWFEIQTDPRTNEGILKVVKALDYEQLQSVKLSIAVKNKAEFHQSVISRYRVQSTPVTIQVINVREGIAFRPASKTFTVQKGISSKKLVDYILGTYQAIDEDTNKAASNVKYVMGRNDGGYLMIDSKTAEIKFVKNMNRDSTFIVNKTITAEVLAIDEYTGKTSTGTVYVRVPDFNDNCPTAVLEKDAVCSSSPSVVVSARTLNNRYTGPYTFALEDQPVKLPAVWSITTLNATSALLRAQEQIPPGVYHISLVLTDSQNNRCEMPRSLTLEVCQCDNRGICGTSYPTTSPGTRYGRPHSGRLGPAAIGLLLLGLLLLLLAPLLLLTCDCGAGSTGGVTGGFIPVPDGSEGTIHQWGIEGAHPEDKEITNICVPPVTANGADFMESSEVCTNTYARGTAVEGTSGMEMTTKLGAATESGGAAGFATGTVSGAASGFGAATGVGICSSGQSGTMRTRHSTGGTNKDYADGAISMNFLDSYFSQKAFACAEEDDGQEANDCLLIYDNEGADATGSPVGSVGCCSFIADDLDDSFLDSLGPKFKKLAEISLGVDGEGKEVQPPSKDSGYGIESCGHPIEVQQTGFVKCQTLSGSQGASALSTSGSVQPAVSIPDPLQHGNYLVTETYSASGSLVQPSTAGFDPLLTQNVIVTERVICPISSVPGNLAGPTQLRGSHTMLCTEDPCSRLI
* = called active by the depositor; i = inactive; ? = inconclusive; . = no result given; + = active, no number.

SMILES | Vif imaging | T cell modulator | Myeloid diff 2 | DSG3 Ab inh
CC(=O)Nc1ccc(NC(=O)C(C)OC(=O)/C(C#N)=C/c2ccc(N(C)C)cc2)cc1 (stereo unspecified) | 123.6* | 119.8 | i | 116.5
Cc1cccc(N(CC(=O)NC2CCCCC2)C(=O)CCCC(=O)Nc2ccccn2)c1C | 2.3 | 294.4 | i | .
CCOCCn1ccc2c(OCC(=O)Nc3cc(OC)ccc3OC)cccc2c1=O | -4.8 | 380.4 | ? | 97.3
O=C(COC(=O)/C=C/C(=O)OCC(=O)Nc1ccccc1F)Nc1ccccc1F | 79.4* | 354.6 | i | 89.9
COc1ccc(CNC(=O)Nc2cccc(Cl)c2)cc1 | 1.6 | 356.0 | i | 102.9
CCOC(=O)c1ccc(Nc2ccc(-c3ccc(OC)c(OC)c3)nn2)cc1 | -9.3 | 402.7 | i | 85.6*
COC(=O)C[C@@H]1CC[C@H](NC(=O)CC2CC2)[C@@H](CO)O1 | . | . | i | .
COc1ccc(-c2nn(-c3ccccc3)cc2N)cc1 | 2.5 | 316.6 | + | 97.6
CCN(CC)c1ccc(/C=N/NC(=O)c2ccc3nc[nH]c3c2)c(O)c1 | -5.7 | 251.4 | + | 99.1
COC(=O)[C@@]1(Sc2ccc(C)cc2)CC(=O)N(C(=O)CCc2ccccc2)[C@@H]1c1ccccc1 | . | . | i | .
Cc1ccc2c(c1C)NC(C(=O)O)C1CC=CC21 (stereo unspecified) | -1.3 | 274.2 | i | 35.4*
Cc1ccc(N=C2C(=O)Nc3ccccc32)cc1 | 0.3 | 298.9 | i | 90.1
C[C@H](NC(=O)[C@@H]1CCCN1C(=O)OC(C)(C)C)c1ccccc1 | . | . | i | .
COc1ccccc1NC(=O)c1ccc(-n2ccnc2)c([N+](=O)[O-])c1 | -2.4 | 247.5 | i | 65.9*
COc1cc(C=C2CCCC(=Cc3ccc(OCC4CO4)c(OC)c3)C2=O)ccc1OCC1CO1 (stereo unspecified) | 61.9* | . | ? | 106.4
CC(C)C[C@@H](CN1CCC[C@H]1CN1C(=O)C(=O)NC[C@@H]1Cc1ccccc1)N1C[C@H](Cc2ccccc2)N(CC2CCCCCC2)C(=O)C1=O | . | . | i | .
CCS(=O)(=O)N1Cc2cc(C(=O)NCC3CC3)nc(-c3cccc(-c4cccnc4)c3)c2[C@@H]1CCO | . | . | i | .
COc1cc(-c2cnc3c(NC=O)cc(-c4cccc(C(=O)NCCN(C)C)c4)cn23)cc(OC)c1OC | 7.2 | . | i | .
O=C(CCCn1c(=O)[nH]c2ccccc2c1=O)NCCSCc1ccccc1 | -2.4 | 123.3 | i | 23.1*
Cc1ccc(Cl)c2c1NC(=O)C2=O | -2.0 | 0.0* | i | 103.1
CCn1c(SCC(=O)Nc2ccc3c(c2)c2ccccc2n3CC)nnc1-c1ccco1 | 0.8 | 404.9 | i | 91.1
O=[N+]([O-])c1ccc(S(=O)Cc2ccccc2)c([N+](=O)[O-])c1 (stereo unspecified) | -2.5 | . | ? | 98.3
O=C(Nc1ccc(Nc2ccccc2)cc1)c1ccc(Br)cc1 | 1.4 | 291.2 | i | 95.0*
OCC1CCCC(n2cnc3c(=S)nc[nH]c32)O1 (stereo unspecified) | -3.6 | 377.0 | + | 86.7
C[n+]1c(/C=C/c2ccc(O)cc2)ccc2ccccc21 | 12.2 | 341.8 | i | 103.7
SMILES | Vif imaging | T cell modulator | Myeloid diff 2 | DSG3 Ab inh
Cc1ccc(CS(=O)(=O)c2ccc(C(=O)N3CCN(c4ccccn4)CC3)cc2[N+](=O)[O-])cc1 | 0.6 | 269.9 | + | 120.1
COc1ccc(C2=Nc3ccccc3NC(=O)C2N(Cc2ccccc2)C(=O)C2=NNC(=O)CC2)cc1 (stereo unspecified) | . | . | i | .
Cc1ccc(S(=O)(=O)N2CCN(C(=O)C(Cc3ccccc3)NC(=O)c3ccccc3)CC2)cc1 (stereo unspecified) | -4.6 | 496.2 | i | 98.6
COc1ccc(-c2c(NC(=O)c3ccco3)oc3c(C)cccc3c2=O)cc1OC | -11.6 | 301.7 | i | 100.4
O=C(Nc1ccccc1)OCCc1ccccc1 | -3.4 | . | i | .
O=[N+]([O-])c1cccc(S(=O)(=O)Nc2ccc3cn[nH]c3c2)c1 | -5.2 | 697.5 | i | 102.9
CN(C)c1ccc(/C=N/NC(=O)c2nnn(-c3nonc3N)c2COc2ccc(F)cc2)cc1 | -3.8 | 362.9 | i | 77.1*
CCn1c(Cc2ccccc2)nnc1SCC(=O)Nc1ccccc1N1CCOCC1 | -10.4 | 270.6 | i | .
CC1CN(C(=O)CN2C(=O)NC3(CCCCCC3)C2=O)CC(C)O1 (stereo unspecified) | -7.3 | 132.8 | i | 104.6
CC(C)[C@@H](NC(=O)OC(C)(C)C)c1cc(C(=O)c2c(-c3ccccc3)[nH]c3ccccc23)c(N)s1 | . | . | i | .
O=S(=O)(NCCN1CCOCC1)c1ccc(Oc2ccccc2Cl)cc1 | 5.0 | 317.3 | + | 100.8
COc1cc2c(C#N)c(N3CCc4ccccc4C3)nc(N)c2c(N)n1 | 11.9 | 266.9 | + | 99.6
CC1(C(=O)NS(=O)(=O)C2CC2)CCCN(C(=O)c2cccc(OC(F)(F)F)c2)C1 (stereo unspecified) | 1.4 | . | i | .
COc1ccc(/C=N/NC(=O)c2ccc(COc3cccc4cccnc34)cc2)cc1OC | 1.8 | 185.1 | i | 5.2*
O=c1c2cc(C(F)(F)F)ccc2sn1-c1ccccc1 | -13.3 | . | i | 68.1*
Cc1ccc(Cl)cc1N1CCN(S(=O)(=O)c2c(C(=O)N3CCOCC3)c(C)n(C)c2C)CC1 | -7.2 | 522.4 | + | 103.8
CC(=O)Nc1cccc(C(=O)NN2C(=O)NC3(CCC(C)CC3)C2=O)c1 (stereo unspecified) | 1.0 | . | i | 107.4
CCOc1ccc(/C=C/C2=Cc3c(sc(NC(=O)CSc4n[nH]c(N)n4)c3C#N)C(C)(C)C2)cc1 | 8.7 | 196.3 | i | 80.6*
O=C(NC1CCCCC1)C1CCCN1C(=O)Nc1ccccc1 (stereo unspecified) | 8.7 | 148.6 | i | 91.9
CCOC(=O)c1ccc(NC(=O)c2ccc(C)c(S(=O)(=O)N3CCOCC3)c2)cc1 | -4.2 | 250.4 | i | 85.8
CC(=O)c1ccc(NC(=O)c2ccc(C)c(S(=O)(=O)N3CCOCC3)c2)cc1 | -5.9 | 302.0 | i | 67.0*
CN(C)S(=O)(=O)c1cccc(NC(=O)COc2ccccc2C(=O)NCc2ccccc2)c1 | 0.3 | . | i | 116.9
COc1ccc(C(=O)C[n+]2cc(Br)cc3ccccc32)cc1[N+](=O)[O-] | -3.5 | 117.8 | i | 115.4
CN(C)C(=O)C(CCN1CCC(O)(c2ccc(Cl)cc2)CC1)(c1ccccc1)c1ccccc1 | -3.1 | 219.1 | + | .
CCOC(=O)c1c(C)[nH]c(C(=O)COC(=O)c2[nH]c(C)c(C(C)=O)c2C)c1C | -5.8 | 463.5 | + | 96.7
CC(C)CN1C(=O)C(=O)N(CC(=O)c2ccc3c(c2)OCO3)C1=O | 147.1* | 271.4 | i | 97.1
O=C(CSc1ncccn1)NC1CCCC1 | . | . | i | 103.3
CN(C)C(=O)c1cccc(-c2cnc3c(NC=O)cc(-c4ccccc4N(C)C)cn23)c1 | ? | . | + | .

Compound activity: PubChem BioAssay, several laboratories
